According to ChEMBL document CHEMBL1145822, “4-Aryl-3-(hydroxyalkyl)quinolin-2-ones: novel maxi-K channel opening relaxants of corporal smooth muscle targeted for erectile dysfunction” (J Med Chem, 2003):
pIC50: −log10 of the molar value.

What was measured:
Type in all cases: functional
Oryctolagus cuniculus [1] = species on record: Oryctolagus cuniculus; test: Percentage inhibition of isometric force in response to 10 uM compound in isolated rabbit corpus cavernosum precontracted with 3 uM phenylephrine
Procedure, shortened: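 New Zealand white rabbit (3.4–3.7 kg) corpus cavernosum strips (3–5 mm) in oxygenated modified Krebs Henseleit bicarbonate buffer, 37 °C, equilibrated ≥1 h at 1.0 g resting tension; contracted with phenylephrine 3 μM to steady force before compound; isometric force read; percent inhibition of phenylephrine-induced force relative to vehicle control.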

Xenopus laevis = species on record: Xenopus laevis; test: Effect of compound (20 uM) on maxi-K-mediated outward current in Xenopus laevis oocytes expressing the cloned hSlo maxi-K channels was determined
Procedure, shortened: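 Two-electrode voltage clamp of Xenopus laevis oocytes expressing cloned hSlo maxi-K channels; single 20 μM drug concentration applied, measuring iberiotoxin-sensitive outward K⁺ current in at least five oocytes per compound; result given as mean percent change in hSlo current versus drug-free control (100%).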

Oryctolagus cuniculus [2] = species on record: Oryctolagus cuniculus; test: Tested for concentration dependent relaxation over a period of 90 min in isolated rabbit corpus cavernosum.; settings: 1.5 h

Molecule `OCCCc1c(O)nc2ccc(C(F)(F)F)cc2c1-c1cc(Cl)ccc1O` has an Inhibition (Oryctolagus cuniculus [1]) of 43% and an Increase (Xenopus laevis) of 292%.

With `OCc1c(O)nc2ccc(C(F)(F)F)cc2c1-c1cc(Cl)ccc1O` the Inhibition (Oryctolagus cuniculus [1]) was 36% and the Increase (Xenopus laevis) was 198%.

With `COc1ccc(Cl)cc1-c1c(/C=C/CO)c(O)nc2ccc(C(F)(F)F)cc12` the Inhibition (Oryctolagus cuniculus [1]) was 31.8% and the Increase (Xenopus laevis) was 223%.

With `OC/C=C/c1c(O)nc2ccc(C(F)(F)F)cc2c1-c1cc(Cl)ccc1O` the Inhibition (Oryctolagus cuniculus [1]) was 46% and the Increase (Xenopus laevis) was 257%.

In the case of `O=c1[nH]c2cc(C(F)(F)F)ccc2n1-c1cc(Cl)ccc1O`, the Inhibition (Oryctolagus cuniculus [1]) was 31% and the Increase (Xenopus laevis) was 132%.

For `COc1ccc(Cl)cc1-c1c(CCO)c(O)nc2ccc(C(F)(F)F)cc12`, the Inhibition (Oryctolagus cuniculus [1]) was 26.8% and the Increase (Xenopus laevis) was 211%.

With `COc1ccc(Cl)cc1-c1c(CCCO)c(O)nc2ccc(C(F)(F)F)cc12` the Inhibition (Oryctolagus cuniculus [1]) was 35.7% and the Increase (Xenopus laevis) was 258%.

With `COc1ccc(Cl)cc1-c1c(CO)c(O)nc2ccc(C(F)(F)F)cc12` the Increase (Xenopus laevis) was 114%.

`O=c1[nH]c2ccc(C(F)(F)F)cc2c(-c2cc(Cl)ccc2O)c1CCO` [BMS-223131] showed a pIC50 (Oryctolagus cuniculus [2]) of 5.30, an Inhibition (Oryctolagus cuniculus [1]) of 83.7% and an Increase (Xenopus laevis) of 378%.
